Columns and labels:
Mus musculus [1] = organism: Mus musculus; test: Percent clearance of Nematospiroides dubius from mouse after oral treatment of 0.12 mg/mouse/day; format: functional
Procedure, shortened: (§1)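 Mice naturally carrying Syphacia obvelata were experimentally infected with Nematospiroides dubius and Hymenolepis nana, then grouped after a 2-week prepatency. Finely ground compound was suspended in aqueous 0.10% carboxymethylcellulose, 0.04% polysorbate 80 and 0.0042% polyparaben, and 0.1 mL was given orally by cannula once daily for 4 days to five mice. Necropsy followed 2 days later, scoring presence or absence of each parasite. Control clearance was subtracted from the treated clearance.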

Mus musculus [2] = organism: Mus musculus; test: Percent clearance of Hymenolepis nana from mouse after oral treatment of 0.12 mg/mouse/day; format: functional; procedure, shortened: as §1
Canis familiaris [3] = organism: Canis familiaris; test: Percent reduction in Uncinaria eggs per gram, after treatment of 100 mg/dog dose of compound in a single treatment; format: functional, Canis lupus familiaris, Egg
Canis familiaris [4] = organism: Canis familiaris; test: Percentt reduction in Toxascaris eggs per gram, after treatment of 100 mg/dog dose of compound in a single treatment; format: functional, Canis lupus familiaris, Egg
Canis familiaris [5] = organism: Canis familiaris; test: Percent reduction in Ancylostoma eggs per gram, after treatment of 100 mg/dog dose of compound in a single treatment; format: functional, Canis lupus familiaris, Egg
Procedure, shortened: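 Dogs naturally infected with Toxascaris leonina were experimentally infected with mixed Ancylostoma caninum and Uncinaria stenocephala larvae. Finely ground compound was given orally in gelatin capsules. Fecal egg counts were taken three times before and three times after treatment, and activity was taken as the fall in egg counts.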

Mus musculus [6] = organism: Mus musculus; test: Percent clearance of Nematospiroides dubius from mouse after oral treatment of 1.87 mg/mouse/day; format: functional; procedure, shortened: as §1
Ovis aries [7] = test: Percent reduction in Trichostrongylus eggs per gram, after treatment with 350 mg/kg dose of compound perorally in sheep; format: functional, Egg; details: route oral
Ovis aries [8] = test: Percent reduction in Trichostrongylus eggs per gram, after treatment with 400 mg/kg dose of compound perorally in sheep; format: functional, Egg; details: route oral
Procedure, shortened: (§2)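 Naturally parasitized lambs, dosed orally either with a suspension by stomach tube or with finely ground compound in gelatin capsules by balling gun. Activity was scored by the clinical test method, meaning a significant fall in helminth egg counts after treatment.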

Ovis aries [9] = test: Percent reduction in Trichostrongylus eggs per gram, after treatment with 450 mg/kg dose of compound perorally in sheep; format: functional, Egg; details: route oral; procedure, shortened: as §2
Ovis aries [10] = test: Percent reduction in Trichostrongylus eggs per gram, treatment of 100 mg/kg dose of compound perorally in sheep; format: functional, Egg; details: route oral
Ovis aries [11] = test: Percent reduction in Trichuris eggs per gram, after treatment of 100 mg/kg dose of compound perorally in sheep; format: functional, Egg; details: route oral
Ovis aries [12] = test: Percent reduction in Trichuris eggs per gram, after treatment of with 200 mg/kg dose of compound perorally in sheep; format: functional, Egg; details: route oral
Ovis aries [13] = test: Percent reduction in Trichuris eggs per gram, after treatment with 400 mg/kg dose of compound perorally in sheep; format: functional, Egg; details: route oral; procedure, shortened: as §2
Ovis aries [14] = test: Percent reduction in Haemonchus eggs per gram, after treatment of 250 mg/kg dose of compound perorally in sheep; format: functional, Egg; details: route oral
Procedure, shortened: (§3)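 Naturally parasitized lambs received compound orally, either as the aqueous suspension by stomach tube or as finely ground powder in gelatin capsules by balling gun. Activity was judged by the clinical test method, as a significant decrease in posttreatment helminth egg counts.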

Ovis aries [15] = test: Percent reduction in Strongyloides eggs per gram, after treatment of 100 mg/kg dose of compound perorally in sheep; format: functional, Egg; details: route oral; procedure, shortened: as §2
Ovis aries [16] = test: Percent reduction in Strongyloides eggs per gram, after treatment with 450 mg/kg dose of compound perorally in sheep; format: functional, Egg; details: route oral; procedure, shortened: as §2
Ovis aries [17] = test: Percent reduction in Haemonchus eggs per gram, after treatment of 200 mg/kg dose of compound perorally in sheep; format: functional, Egg; details: route oral; procedure, shortened: as §3
Ovis aries [18] = test: Percent reduction in Nematodirus eggs per gram, after treatment with 250 mg/kg dose of compound perorally in sheep; format: functional, Egg; details: route oral
Procedure, shortened: (§4)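 Naturally parasitized lambs were dosed orally at the stated mg/kg. Dosing was either as a suspension of finely ground compound by stomach tube, or as ground compound weighed into gelatin capsules and given by balling gun. Activity was scored by the clinical test method: the decrease in posttreatment helminth eggs per gram.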

Ovis aries [19] = test: Percent reduction in Nematodirus eggs per gram, after treatment with 350 mg/kg dose of compound perorally in sheep; format: functional, Egg; details: route oral; procedure, shortened: as §4
Ovis aries [20] = test: Percent reduction in Nematodirus eggs per gram, after treatment with 400 mg/kg dose of compound perorally in sheep; format: functional, Egg; details: route oral; procedure, shortened: as §4
Ovis aries [21] = test: Percent reduction in Oesophagostomum eggs per gram, after treatment of 100 mg/kg dose of compound perorally in sheep; format: functional, Egg; details: route oral; procedure, shortened: as §4
Ovis aries [22] = test: Percent reduction in Haemonchus eggs per gram, after treatment with 450 mg/kg dose of compound perorally in sheep; format: functional, Egg; details: route oral; procedure, shortened: as §4
Ovis aries [23] = test: Percent reduction in Moniezia eggs per gram, after treatment of 200 mg/kg dose of compound perorally in sheep; format: functional, Egg; details: route oral; procedure, shortened: as §4
Ovis aries [24] = test: Percent reduction in Moniezia eggs per gram, after treatment with 400 mg/kg dose of compound perorally in sheep; format: functional, Egg; details: route oral; procedure, shortened: as §4
Ovis aries [25] = test: Percent reduction in Nematodirus eggs per gram, after treatment of 200 mg/kg dose of compound perorally in sheep; format: functional, Egg; details: route oral; procedure, shortened: as §4
Ovis aries [26] = test: Percent reduction in Nematodirus eggs per gram, after treatment of 100 mg/kg dose of compound perorally in sheep; format: functional, Egg; details: route oral; procedure, shortened: as §4
Ovis aries [27] = test: Percent reduction in Strongyloides eggs per gram, after treatment with 350 mg/kg dose of compound perorally in sheep; format: functional, Egg; details: route oral; procedure, shortened: as §2
Ovis aries [28] = test: Percent reduction in Strongyloides eggs per gram, after treatment with 400 mg/kg dose of compound perorally in sheep; format: functional, Egg; details: route oral; procedure, shortened: as §2
Ovis aries [29] = test: Percent reduction in Ostertagia eggs per gram, after treatment with 350 mg/kg dose of compound perorally in sheep; format: functional, Egg; details: route oral; procedure, shortened: as §2
Ovis aries [30] = test: Percent reduction in Ostertagia eggs per gram, after treatment with 400 mg/kg dose of compound perorally in sheep; format: functional, Egg; details: route oral; procedure, shortened: as §2
Ovis aries [31] = test: Percent reduction in Ostertagia eggs per gram, after treatment with 450 mg/kg dose of compound perorally in sheep; format: functional, Egg; details: route oral; procedure, shortened: as §2
Ovis aries [32] = test: Percent reduction in Trichostrongylus eggs per gram, after ral treatment of 200 mg/kg dose of compound perorally in sheep; format: functional, Egg; details: route oral; procedure, shortened: as §2
Ovis aries [33] = test: Percent reduction in Trichostrongylus eggs per gram, after oral treatment of 250 mg/kg dose of compound perorally in sheep; format: functional, Egg; procedure, shortened: as §2
Ovis aries [34] = test: Percent reduction in Oesophagostomum eggs per gram, after treatment with 350 mg/kg dose of compound perorally in sheep; format: functional, Egg; details: route oral; procedure, shortened: as §4
Ovis aries [35] = test: Percent reduction in Oesophagostomum eggs per gram, after treatment with 400 mg/kg dose of compound perorally in sheep; format: functional, Egg; details: route oral; procedure, shortened: as §4
Ovis aries [36] = test: Percent reduction in Ostertagia eggs per gram, after oral treatment of 250 mg/Kg dose of compound perorally in sheep; format: functional, Egg; procedure, shortened: as §4
Ovis aries [37] = test: Percent reduction in Haemonchus eggs per gram, after oral treatment of 100 mg/kg dose of compound perorally in sheep; format: functional, Egg; procedure, shortened: as §3
Ovis aries [38] = test: Percent reduction in Oesophagostomum eggs per gram, after treatment of 200 mg/kg dose of compound perorally in sheep; format: functional, Egg; details: route oral; procedure, shortened: as §4
Ovis aries [39] = test: Percent reduction in Oesophagostomum eggs per gram, after treatment with 250 mg/kg dose of compound perorally in sheep; format: functional, Egg; details: route oral; procedure, shortened: as §4
Ovis aries [40] = test: Percent reduction in Trichuris eggs per gram, after treatment with 250 mg/kg dose of compound perorally in sheep; format: functional, Egg; details: route oral; procedure, shortened: as §2
Ovis aries [41] = test: percent reduction in Strongyloides eggs per gram, after treatment with 250 mg/kg dose of compound perorally in sheep; format: functional, Egg; details: route oral
Ovis aries [42] = test: Percent reduction in Ostertagia eggs per gram, after treatment of 200 mg/kg dose of compound perorally in sheep; format: functional, Egg; details: route oral; procedure, shortened: as §4
Ovis aries [43] = test: Percent reduction in Cooperia eggs per gram, after treatment of 100 mg/kg dose of compound perorally in sheep; format: functional, Egg; details: route oral; procedure, shortened: as §3
Ovis aries [44] = test: Percent reduction in Cooperia eggs per gram, after treatment of 200 mg/kg dose of compound perorally in sheep; format: functional, Egg; details: route oral; procedure, shortened: as §3
Ovis aries [45] = test: Percent reduction in Cooperia eggs per gram, after treatment with 400 mg/kg dose of compound perorally in sheep; format: functional, Egg; details: route oral; procedure, shortened: as §3
Ovis aries [46] = test: Percent reduction in Strongyloides eggs per gram, after treatment of 200 mg/kg dose of compound perorally in sheep; format: functional, Egg; details: route oral; procedure, shortened: as §2
Ovis aries [47] = test: Percent reduction in Ostertagia eggs per gram, after treatment of 100 mg/kg dose of compound perorally in sheep; format: functional, Egg; details: route oral; procedure, shortened: as §4
Mus musculus [48] = organism: Mus musculus; test: Percent clearance of Hymenolepis nana from mouse after oral treatment of 1.87 mg/mouse/day; format: functional; procedure, shortened: as §1
Ovis aries [49] = test: Percent reduction in Trichuris eggs per gram, after treatment with 450 mg/kg dose of compound perorally in sheep; format: functional, Egg; details: route oral; procedure, shortened: as §2
Ovis aries [50] = test: Percent reduction in Haemonchus eggs per gram, after treatment with 400 mg/kg dose of compound perorally in sheep; format: functional, Egg; details: route oral; procedure, shortened: as §4
Ovis aries [51] = test: Percent reduction in Trichuris eggs per gram, after treatment with 350 mg/kg dose of compound perorally

Cc1cccc(/C(Cl)=N/Nc2ccccc2)c1
0%: Parasite_Clearance (Mus musculus [1]) | Parasite_Clearance (Mus musculus [2])

FC(F)(F)c1cccc(/C(Cl)=N/Nc2ccccc2)c1
84%: Reduction (Ovis aries [14])
62%: Reduction (Ovis aries [13])
0%: Parasite_Clearance (Mus musculus [6]) | Reduction (Ovis aries [12]) | Reduction (Ovis aries [49]) | Reduction (Ovis aries [51])
59%: Reduction (Ovis aries [41])
35%: Reduction (Ovis aries [11])
57%: Reduction (Ovis aries [40])
91%: Reduction (Ovis aries [39])
71%: Reduction (Ovis aries [33])
99%: Reduction (Ovis aries [17]) | Reduction (Ovis aries [32])
98%: Reduction (Ovis aries [15]) | Reduction (Ovis aries [37]) | Reduction (Ovis aries [47])
97%: Reduction (Ovis aries [10])
100%: Reduction (Canis familiaris [3]) | Reduction (Canis familiaris [4]) | Reduction (Canis familiaris [5]) | Reduction (Ovis aries [7]) | Reduction (Ovis aries [8]) | Reduction (Ovis aries [9]) | Reduction (Ovis aries [16]) | Reduction (Ovis aries [19]) | Reduction (Ovis aries [20]) | Reduction (Ovis aries [21]) | Reduction (Ovis aries [22]) | Reduction (Ovis aries [23]) | Reduction (Ovis aries [24]) | Reduction (Ovis aries [25]) | Reduction (Ovis aries [26]) | Reduction (Ovis aries [27]) | Reduction (Ovis aries [28]) | Reduction (Ovis aries [29]) | Reduction (Ovis aries [30]) | Reduction (Ovis aries [31]) | Reduction (Ovis aries [34]) | Reduction (Ovis aries [35]) | Reduction (Ovis aries [38]) | Reduction (Ovis aries [42]) | Reduction (Ovis aries [43]) | Reduction (Ovis aries [44]) | Reduction (Ovis aries [45]) | Reduction (Ovis aries [46]) | Reduction (Ovis aries [50])
75%: Parasite_Clearance (Mus musculus [48])
29%: Reduction (Ovis aries [18])
86%: Reduction (Ovis aries [36])

From ChEMBL document CHEMBL1121917, “Structure--activity relationships in a broad-spectrum anthelmintic series. Acid chloride phenylhydrazones. 1. Aryl substitutions and chloride variations” (1981)
